Fewer inactive variants are shown than the library holds.
B1: tRNA (parent)
chain: GUUCCGUUGGCGUAAUGGUAACGCGUCUCCCUCCUAAGGAGAAGACUGCGGGUUCGAGUCCCGUACGGAACG

Variants of: B1
Experiment: yeast fitness relative to wild type (ratio to wild type); higher = fitter; tRNA-Arg(CCU), competitive growth, 37 C, YPD
In short: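 Amplicons of the tRNA-Arg(CCU) gene were sequenced, 100-nucleotide paired-end, from the start population and from each end population of a pooled yeast competition. The competition, in six parallel replicates, lasted 24 hours in YPD at 37°C. Fitness relative to wild type was calculated from changes in genotype frequencies. Genotypes had to have ≥ 100 starting reads, and estimates < 0.5 were set to 0.5.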

Row | Variant | yeast fitness
1 | GCUCCGUUGGCCUAAUGGUAACGCGUCUCCCUCAUAAGGCGAAGACUGCGGGUUCGAGUCCCGUACGGAACG [U2C G12C C34A A40C] | ≤ 0.5
2 | GCUCCGUUAGCGUAAUGGUAACGGGUCUCUCUCCUAAGGAGAAGACUGCGGGUUCGAGUCCUGUACGGAACG [U2C G9A C24G C30U C62U] | ≤ 0.5
3 | GCUCCGUUGCCGUAAUGGUAACGCGUCUCCCUCCUAAGGAGAAGACUGCGAGUUCGAGUUCCGUACAGAACG [U2C G10C G51A C60U G67A] | ≤ 0.5
4 | GCUCCGUUGGCGUAAUGGUAACGCGUCUCCCUCCUAAGGAGAAGACUGGGGGUUCGAGUCCCGUGCGGAACG [U2C C49G A65G] | 0.594
5 | GCUCCGUUGGCGUAAUAGCAACGCGUCUCCCUCCUAAGGAGAAGACUGCCGGUUCCAGUCCCGUACGGAACG [U2C G17A U19C G50C G56C] | ≤ 0.5
6 | GCUCCGUUGACGUAAUGGUAACGCGUCUCCCUCGUAAGGAGAAGAUUCCGGGUGCGAGUCCCGUACGGAACG [U2C G10A C34G C46U G48C U54G] | ≤ 0.5
7 | GCUCCGUUGGCGUAAUCGUAACACGUCUCCCUCCUAAGGAGAAGACUGCGGAUUCGAGUCUCGUACGGAACG [U2C G17C G23A G52A C61U] | ≤ 0.5
8 | GCUCCGUUGGCGUAAUGCUAACGCGUCUCUCUCCUAAGGAGAAGACUGCGGGUUCGCGUCCCGCACGGAACG [U2C G18C C30U A57C U64C] | ≤ 0.5
9 | GCUCCGUUGACGUAAUGGUAACGCGUCUCCCUCCUAAGGAGAAGACUGAGGGUUCGAGUCCCGUUCGGAACG [U2C G10A C49A A65U] | ≤ 0.5
10 | GCUCCGUUGGCGUAAUCGUAACACGUCUCCCUCCUAAGGAGAAGACUGGGGGUUCGAGUCCCGUACGGAACG [U2C G17C G23A C49G] | ≤ 0.5
11 | GCUCCGUUGGCGUAAUGCUAACGCCUCUCACUCCUAAGGAGAAGACUGCGGGUUCGAGUCCCCUACGGAACG [U2C G18C G25C C30A G63C] | ≤ 0.5
12 | GCUCCGUUAGCGUAACGGUAACGCGUCUCCCUCCUAAGGAGAAGACUGCGGGUUCGAGUCCCGUACGGAACG [U2C G9A U16C] | 0.602
13 | GCUCCGUUGACGUAAUGGUAACGCGUCUCCCUCCUAAGGAGAAGACUGCGGGUUCGAGUCCCGUACGGAACG [U2C G10A] | 0.803
14 | GCUCCGUUGCCGUAAUGGUAACGCGUCUCCCUCCUCAGGAGAAGACUGCGGGUUCGAGUCCCGUACGGAACG [U2C G10C A36C] | 0.587
15 | GCUCCGUUGGCGUAAUGGUAACGCGUCUCCCUCCUAAGGAGAAGACUGCGGGUUCGAGUCCCGUAAGGCACG [U2C C66A A69C] | ≤ 0.5
16 | GCUCCAUUGGCGUAAAGGUAACGCGUCUCCCUCCUAAGGAGAAGACUGCGGGUUCGAGUCCCGUACGGAACG [U2C G6A U16A] | 0.65
17 | GCUCCGUUGGCGUAAUGGUAACGCGUCUCCCUCCUAAGGAGAAGACUGCGGGUUCGAGUCCUGUACGCGACG [U2C C62U G68C A69G] | ≤ 0.5
18 | GCUCCGUUGGCGUAAUGGUAACGCGUCUCCCUCCUAAGGAGAAGACUGCGGGUUACAGUCCCGUACCGAACG [U2C C55A G56C G67C] | ≤ 0.5
19 | GCUCCGUUGACGUAAUGGUAACGCGUCUCUCUCCUAAGGAGAAGACUGCGGGUUCGAGUCCCGUACGGAACG [U2C G10A C30U] | 0.629

Row | Variant | yeast fitness
20 | GCUCCGUUGGCAUAAUGGUAACGCGUCUCCCUCCUUAGGAGAAGACUGCGGGUUCGAGUCCCGUACGGAACG [U2C G12A A36U] | ≤ 0.5
21 | GCUCCGUUGGCAUAGUGGUAACGCGUCUCCCUCCUAAGGAGAAGACUGCGGGUUCGAGUCCUGUACGGAACG [U2C G12A A15G C62U] | ≤ 0.5
22 | GCUCCGUUGGCGUAAUGAUAACGCGUCUCCCUCCUAAGGAGAAGACUGCGGGUUCGAGUCCCGUACGGAACG [U2C G18A] | 0.806
23 | GCUCCGUUGGCGUAAUGCUAACGCGUCUCCCUCCUAAGGAGAAGACUGCGGGUUCGAGUCCCGUACGGAACG [U2C G18C] | 0.723
24 | GCUCCGUUGGCGUAAUGGUAACGCGUCUCCCUCCUAAGGAGAAGACUGCGGGUUGGAGUCCCGUACGGAACG [U2C C55G] | 0.583
25 | GCUCCGUUGGCCUGAUGGUAACGCGUCUUCCUCCUAAGGAGAAGACUGCGGGUUCGAGUCCCGUACGGAACG [U2C G12C A14G C29U] | ≤ 0.5
26 | GCUCCGUUGGCAUAAUGGUAACGCGUCUCCCUCCUAAGGAGAAGACUGCGGGUUCGAGUCCCGUACGGAACG [U2C G12A] | 0.993
27 | GCUCCAUUGGCGUAAUGGUAACACGUUUCCCUCCUAAGGAGAAGCCCGCGGGUUCGAGUACCGUACGGAACG [U2C G6A G23A C27U A45C U47C C60A] | ≤ 0.5
28 | GCUCCGUUGGCGUAAUGGUAACGCGUCUCCCUCCUAAGGAGAAGACUGGGGGUUUGAGUCCCGUACGGAACG [U2C C49G C55U] | 0.573
29 | GCUCCGUUGCCGUUAUGGUAACGCGUCUCCCUCCUAACGAGAAGACUGCGGGUUCGAGUCCCGUACGGAACG [U2C G10C A14U G38C] | ≤ 0.5
30 | GCUCCGUUGGCGUAAUGGUAACCCGUCUCCCUCCUAAGGAGAAGACUGCGGGUUCGAGUCCCGUACGGAACG [U2C G23C] | 0.651
31 | GCUCCGUUGGCGUAAUGCUAACGCGUCUCCCUCCUAAGGAGAAGACUGCGGGUUGGAGUCGCGUACGGAACG [U2C G18C C55G C61G] | 0.541
32 | GCUCCAUUGGCGUAAUGGUUACGCGUCUCUCUCCUUAGGAGAAGACUGCGGGUUCGAGUCCUGUACGGAACG [U2C G6A A20U C30U A36U C62U] | ≤ 0.5
33 | GCUCCGUUGGCGUAAUGGUAACACGUCUCCGUCCUAAGGAGAAGACUGCGGGUUCGAAUCCCGUACGGAACG [U2C G23A C31G G58A] | ≤ 0.5
34 | GCUCCGUUCGCGUAAUGGUAACGUGGCUCCCUCCUAAGGAGAAGACUGCGGGUUCGAGUCCCGUACGGAACG [U2C G9C C24U U26G] | ≤ 0.5
35 | GCUCCGUUAGCGUAAUGGUGACGCGUCUCCCUCCUAAGGAGAAGACUGCGGGUUCGAGUCCCGUACGGAACG [U2C G9A A20G] | 1.07
36 | GCUCCGUUGGCCUAAUGGUAACGCGUCUCCCUCCUAAGGAGAAGACUGUGGGUUCGAGUCCCGUGCGGAACG [U2C G12C C49U A65G] | ≤ 0.5
37 | GCUCCGUUGGCGUAAUGGUAACGCGUCUCCCUCCUAAGGAGAAGACUGCGGGUUCGAGUACCGUACGGAACG [U2C C60A] | 0.66
38 | GCUCCGUUGCCGUAAUGGUAACGAGUCUCCUUCCUCAGGAGAAGACUACGGGUUCGAGUCCCGUACGGAACG [U2C G10C C24A C31U A36C G48A] | ≤ 0.5
